The assay in a line: Inhibitory activity against human gamma-secretase in SH-SY5Y neuroblastoma cells. It is filed as cell-based. A digest of the protocol:
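Whole-cell assay in SH-SY5Y neuroblastoma cells overexpressing exogenous substrate A4CTF, cleaved by endogenous human γ-secretase. IC50 determined over 0.3 nM to 10 µM; values are the mean of at least three determinations, reported with SD.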
For `CN1C(=O)[C@@H](NC(=O)[C@@H](c2ccc(F)cc2)C(O)c2ccc(Cl)c(Cl)c2)N=C(c2ccccc2)c2ccccc21` (stereo not given in full), half-maximal inhibition (IC50) was put at 1.2 nM.
As to `CO[C@H](c1ccc(Cl)c(Cl)c1)[C@H](C)C(=O)N[C@H]1N=C(c2ccccc2)c2ccccc2N(C)C1=O`, the IC50 was determined as 59 nM.
Consider `C[C@H](C(=O)N[C@H]1N=C(c2ccccc2)c2ccccc2N(C)C1=O)[C@H](OCC(N)=O)c1ccc(Cl)c(Cl)c1`, for which the IC50 came out at 4750 nM.
On to `CC[C@H](c1ccc(F)c(F)c1)[C@@H](C(=O)N[C@H]1N=C(c2ccccc2)c2ccccc2N(C)C1=O)c1ccc(F)cc1`, for which inhibition was half-maximal at 212 nM (IC50).
The compound `C[C@H](C(=O)N[C@H]1N=C(c2ccccc2)c2ccccc2N(C)C1=O)[C@H](OC(N)=O)c1ccc(Cl)c(Cl)c1` showed an IC50 of 2450 nM.
`C[C@@H](C(=O)N[C@H]1N=C(c2ccccc2)c2ccccc2N(C)C1=O)[C@@H](O)c1ccc(Cl)c(Cl)c1`: the 50% inhibitory concentration (IC50) is 880 nM.
As for `O=C1Nc2ccccc2C(c2ccccc2)=N[C@@H]1NC(=O)[C@@H](c1ccc(F)cc1)[C@H](CCO)c1ccc(F)c(F)c1`, 35 nM corresponded to half-maximal inhibition (IC50).
As to `CN1C(=O)[C@@H](NC(=O)[C@@H](c2ccc(F)cc2)[C@H](CO)c2ccc(F)c(F)c2)N=C(c2ccccc2)c2ccccc21`, it took 0.07 nM to reach half-maximal inhibition (IC50).
Consider `C[C@H](C(=O)N[C@H]1N=C(c2ccccc2)c2ccccc2N(C)C1=O)[C@@H](O)c1ccc(Cl)c(Cl)c1`, for which the IC50 came out at 380 nM.
In the case of `C=C[C@H](c1ccc(F)c(F)c1)[C@@H](C(=O)N[C@H]1N=C(c2ccccc2)c2ccccc2N(C)C1=O)c1ccc(F)cc1`, inhibition was half-maximal at 100 nM (IC50).
For `CN1C(=O)[C@@H](NC(=O)[C@@H](c2ccc(F)cc2)[C@H](CBr)c2ccc(F)c(F)c2)N=C(c2ccccc2)c2ccccc21` the value was 6.7 nM; for `C[C@H](C(=O)N[C@H]1N=C(c2ccccc2)c2ccccc2N(C)C1=O)[C@H](O)c1ccc(Cl)c(Cl)c1`, 19 nM; for `C[C@H](Cc1ccc(Cl)c(Cl)c1)C(=O)N[C@H]1N=C(c2ccccc2)c2ccccc2N(C)C1=O`, 320 nM.
`CN1C(=O)[C@@H](NC(=O)[C@H](c2ccc(F)cc2)[C@@H](O)c2ccc(F)c(F)c2)N=C(c2ccccc2)c2ccccc21`: the concentration for half-maximal inhibition (IC50) was 9.6 nM.
For `CN1C(=O)[C@@H](NC(=O)[C@@H](c2ccc(F)cc2)C(O)c2ccc(F)c(F)c2)N=C(c2ccccc2)c2ccccc21` (stereo not given in full) the value was 0.8 nM.
Take `CO/N=C(\c1ccc(Cl)c(Cl)c1)C(C)C(=O)N[C@H]1N=C(c2ccccc2)c2ccccc2N(C)C1=O` (stereo not given in full): the 50% inhibitory concentration (IC50) was > 10000 nM.
`CC(C(=O)N[C@H]1N=C(c2ccccc2)c2ccccc2N(C)C1=O)C(=O)c1ccc(Cl)c(Cl)c1` (stereo not given in full) yielded an IC50 of 930 nM.
Compound `C[C@H](C(=O)N[C@H]1N=C(c2ccccc2)c2ccccc2N(C)C1=O)[C@H](OS(N)(=O)=O)c1ccc(Cl)c(Cl)c1` had a half-maximal inhibitory concentration (IC50) of 450 nM.
`CC(C(=O)N[C@H]1N=C(c2ccccc2)c2ccccc2N(C)C1=O)/C(=N/O)c1ccc(Cl)c(Cl)c1` (stereo not given in full) yielded a 50% inhibitory concentration (IC50) of 35 nM.
In turn, `CN1C(=O)[C@@H](NC(=O)[C@@H](Cc2ccc(Cl)c(Cl)c2)c2ccc(F)cc2)N=C(c2ccccc2)c2ccccc21` showed a concentration for half-maximal inhibition (IC50) of 15 nM.
Take `CC(C(=O)N[C@H]1N=C(c2ccccc2)c2ccccc2N(C)C1=O)C(CO)c1ccc(F)c(F)c1` (stereo not given in full): the IC50 amounted to 6.9 nM.
`O=C1Nc2ccccc2N(c2ccccc2)C[C@@H]1NC(=O)[C@@H](c1ccc(F)cc1)[C@H](CO)c1ccc(F)c(F)c1` gave an IC50 of 0.07 nM.
The value for `CN1C(=O)[C@@H](NC(=O)[C@H](c2ccc(F)cc2)[C@@H](O)c2ccc(Cl)c(Cl)c2)N=C(c2ccccc2)c2ccccc21` was 67 nM; that for `O=C1Nc2ccccc2C(c2ccccc2)=N[C@@H]1NC(=O)[C@@H](c1ccc(F)cc1)[C@H](CO)c1ccc(F)c(F)c1` was 0.06 nM.
With `C[C@@H](C(=O)N[C@H]1N=C(c2ccccc2)c2ccccc2N(C)C1=O)[C@H](O)c1ccc(Cl)c(Cl)c1`, the half-inhibitory concentration (IC50) was 1340 nM.

Source of the values: ChEMBL document CHEMBL1145003, “Design and synthesis of highly potent benzodiazepine gamma-secretase inhibitors: preparation of (2S,3R)-3-(3,4-difluorophenyl)-2-(4-fluorophenyl)-4- hydroxy-N-((3S)-1-methyl-2-oxo-5- phenyl-2,3-dihydro-1H-benzo[e][1,4]-diazepin-3-yl)butyramide by use of an asymmetric Ireland-Claisen rearrangement” (J Med Chem, 2003).
